Test results taken from ChEMBL document CHEMBL1140904, “Synthesis and analysis of novel glycerolipids for the treatment of metabolic syndrome” (J Med Chem, 2009).

Experiments:
Rattus norvegicus [1] = test: Effect on fatty acid composition in Wistar rat assessed as change in plasma PUFA level at dose equivalent to 250 umol of tetradecylthioacetic acid, po after 6 days; assay type: functional
Rattus norvegicus [2] = test: Effect on fatty acid composition in Wistar rat assessed as change in liver LCn-6/18:2 level at dose equivalent to 250 umol of tetradecylthioacetic acid, po after 6 days; assay type: functional
Procedure, shortened: (§1)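 Male Wistar rats were gavaged once daily for 6 days with compound in 0.5% CMC at 85 or 250 µmol TTA-equivalent per animal. Controls received palmitic acid. Liver was homogenized in 0.25 M sucrose/10 mM HEPES pH 7.4/1 mM EDTA at 0-4 °C. Lipids were extracted with chloroform:methanol 2:1 and spiked with 21:0 internal standard. Fatty acids were BF3-methanol transesterified and quantified as wt%. Values are mean ± SD, n=5.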

Rattus norvegicus [3] = test: Effect on fatty acid composition in Wistar rat assessed as change in plasma LCPUFA, n-6 level at dose equivalent to 250 umol of tetradecylthioacetic acid, po after 6 days; assay type: functional
Rattus norvegicus [4] = test: Induction of PPAR-alpha-regulated mitochondrial HMG-CoA synthase activity in Wistar rat at dose equivalent to 250 umol of tetradecylthioacetic acid, po after 6 days relative to control; assay type: functional
Procedure, shortened: (§2)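 Wistar rats were gavaged daily for 6 days at 85 or 250 µmol TTA-equivalent in 0.5% CMC, with palmitic acid controls. HMG-CoA synthase activity was assayed in the liver postnuclear fraction by the Clinkenbeard method. Mean ± SD, 5 rats/group.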

Rattus norvegicus [5] = test: Decrease in plasma cholesterol level in po dosed Wistar rat after 6 days; assay type: functional, organism-based
Procedure, shortened: (§3)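 Male Wistar rats (170-210 g), housed in pairs with chow and water, were gavaged once daily for 6 days with test lipid in 0.5% (w/v) carboxymethylcellulose at 85 or 250 µmol TTA-equivalent per animal. Controls received palmitic acid in CMC. Plasma triacylglycerol and cholesterol were measured with an enzymatic kit, and liver levels were also determined. Values are mean ± SD, n=5 rats.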

Rattus norvegicus [6] = test: Decrease in liver triacylglycerol level in Wistar rat at dose equivalent to 250 umol of tetradecylthioacetic acid, po after 6 days relative to control; assay type: functional; set-up: scale not given: the % may be the effect or the level left; procedure, shortened: as §3
Rattus norvegicus [7] = test: Induction of PPAR-alpha-regulated HMG-CoA synthase activity in po dosed Wistar rat after 6 days; assay type: functional, organism-based; procedure, shortened: as §2
Rattus norvegicus [8] = test: Induction of PPAR-alpha-regulated CPT2 activity in po dosed Wistar rat after 6 days; assay type: functional, organism-based
Procedure, shortened: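 Wistar rats were dosed orally for 6 days (85 or 250 µmol TTA-equivalent in 0.5% CMC; palmitic acid controls). CPT-II activity was measured in the liver mitochondrial fraction, prepared from sucrose/HEPES pH 7.4/EDTA homogenate at 0-4 °C. Means ± SD from 5 rats per group.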

Rattus norvegicus [9] = test: Effect on fatty acid composition in Wistar rat assessed as change in plasma saturated fatty acid level at dose equivalent to 85 umol of tetradecylthioacetic acid, po after 6 days; assay type: functional
Rattus norvegicus [10] = test: Effect on fatty acid composition in Wistar rat assessed as change in liver LCPUFA, n-6 level at dose equivalent to 250 umol of tetradecylthioacetic acid, po after 6 days; assay type: functional; procedure, shortened: as §1
Rattus norvegicus [11] = test: Effect on fatty acid composition in Wistar rat assessed as change in liver PUFA level at dose equivalent to 85 umol of tetradecylthioacetic acid, po after 6 days; assay type: functional; procedure, shortened: as §1

Q: Which Activity (Rattus norvegicus [1]) does the source give for `CCCCCCCCCCCCCCSCC(=O)OC[C@H](COP(=O)([O-])OCC[N+](C)(C)C)OC(=O)CSCCCCCCCCCCCCCC` [PHOSPHATIDYLCHOLINE] here?
A: The Activity was 1.86%.

Q: What about the Activity (Rattus norvegicus [2]) of the same compound?
A: Its Activity is 3.49%.

Q: What about the Activity (Rattus norvegicus [3]) of the same compound?
A: Its Activity is 22.07%.

Q: And the “fold change (FC)” value (Rattus norvegicus [4])?
A: Its value is 4.

Q: And the Activity (Rattus norvegicus [5])?
A: The Activity was “Dose-dependent effect”.

Q: What about the Activity (Rattus norvegicus [6]) of the same compound?
A: Its Activity is 25%.

Q: What about the Activity (Rattus norvegicus [7]) of the same compound?
A: The Activity was “Dose-dependent effect”.

Q: What about the Activity (Rattus norvegicus [8]) of the same compound?
A: Its Activity is “Dose-dependent effect”.

Q: What about the Activity (Rattus norvegicus [9]) of the same compound?
A: The Activity was 35.65%.

Q: And the Activity (Rattus norvegicus [10])?
A: Its Activity is 30.3%.

Q: What about the Activity (Rattus norvegicus [11]) of the same compound?
A: Its Activity is 4.91%.
